In brackets after ≈: the same amount, converted by molar mass. Activity calls are given as the source filed them. The rule behind the calls is not given here.
What was measured:
[1] = system: Human alphaherpesvirus 2; assay: Antiviral activity against Herpes simplex virus 2 G infected in human HEL cells assessed as inhibition of virus-induced cytopathic effect after 3 days by MTS assay; assay type: functional, organism-based; conditions: strain G
Outline: (§1)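 Confluent cell monolayers were infected with 100 CCID50 of virus and allowed 2 h adsorption at 37 °C. Virus was then removed and serial compound dilutions were added. Cultures were incubated at 37 °C for 3 days, until CPE was complete in the untreated virus control. EC50 was the concentration giving 50% inhibition of virus-induced CPE, by visual score or by MTS formazan cell viability.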

[2] = system: Feline coronavirus; assay: Antiviral activity against Feline caronavirus infected in […] cells assessed as inhibition of virus-induced cytopathic effect after 3 days by MTS assay; assay type: functional, organism-based; outline: as §1
[3] = system: Bacillus subtilis; assay: Antibacterial activity against Bacillus subtilis after 24 hrs by serial dilution method; assay type: functional
[4] = system: Coxsackievirus B4; assay: Antiviral activity against Coxsackie virus B4 infected in human HeLa cells assessed as inhibition of virus-induced cytopathic effect after 3 days by MTS assay; assay type: functional, organism-based; conditions: Enterovirus B, 72 h; outline: as §1
[5] = system: Influenza A virus; assay: Antiviral activity against influenza A virus H3N2 infected in MDCK cells assessed as inhibition of virus-induced cytopathic effect after 3 days by MTS assay; assay type: functional, organism-based; outline: as §1
[6] = system: Escherichia coli; assay: Antibacterial activity against Escherichia coli after 24 hrs by serial dilution method; assay type: functional
[7] = system: Punta Toro virus; assay: Antiviral activity against Punta toro virus infected in african green monkey Vero cells assessed as inhibition of virus-induced cytopathic effect after 3 days by MTS assay; assay type: functional, organism-based; outline: as §1
[8] = system: Aspergillus niger; assay: Antifungal activity against Aspergillus niger after 7 days by serial dilution method; assay type: functional
[9] = system: Felid alphaherpesvirus 1; assay: Antiviral activity against Feline herpesvirus 1 infected in […] cells assessed as inhibition of virus-induced cytopathic effect after 3 days by MTS assay; assay type: functional, organism-based; outline: as §1
[10] = system: Human alphaherpesvirus 1; assay: Antiviral activity against acyclovir-resistant […] kinase-deficient HSV1 KOS infected in human HEL cells assessed as inhibition of virus-induced cytopathic effect after 3 days by MTS assay; assay type: functional, organism-based; outline: as §1
[11] = system: Vesicular stomatitis virus; assay: Antiviral activity against VSV infected in human HEL cells assessed as inhibition of virus-induced cytopathic effect after 3 days by MTS assay; assay type: functional, organism-based; outline: as §1
[12] = system: Candida albicans; assay: Antifungal activity against Candida albicans after 48 hrs by serial dilution method; assay type: functional
Outline: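 Serial compound dilutions in Sabouraud dextrose broth (tube dilution), incubated 37 °C for 48 h. MIC was read as the lowest concentration with no growth.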

[13] = system: Coxsackievirus B4; assay: Antiviral activity against Coxsackie virus B4 infected in african green monkey Vero cells assessed as inhibition of virus-induced cytopathic effect after 3 days by MTS assay; assay type: functional, organism-based; outline: as §1
[14] = system: Vaccinia virus; assay: Antiviral activity against Vaccinia virus infected in human HEL cells assessed as inhibition of virus-induced cytopathic effect after 3 days by MTS assay; assay type: functional, organism-based; conditions: Orthopoxvirus vaccinia; outline: as §1
[15] = system: Human respirovirus 3; assay: Antiviral activity against Parainfluenza 3 virus infected in african green monkey Vero cells assessed as inhibition of virus-induced cytopathic effect after 3 days by MTS assay; assay type: functional, organism-based; outline: as §1
[16] = system: Mammalian orthoreovirus 1; assay: Antiviral activity against Reovirus 1 infected in african green monkey Vero cells assessed as inhibition of virus-induced cytopathic effect after 3 days by MTS assay; assay type: functional, organism-based; outline: as §1
[17] = system: Staphylococcus aureus; assay: Antibacterial activity against Staphylococcus aureus after 24 hrs by serial dilution method; assay type: functional
[18] = system: Vesicular stomatitis virus; assay: Antiviral activity against VSV infected in human HeLa cells assessed as inhibition of virus-induced cytopathic effect after 3 days by MTS assay; assay type: functional, organism-based; conditions: 72 h; outline: as §1
[19] = system: HeLa; assay: (§2) Cytotoxicity against human HeLa cells after 3 days by MTS assay; assay type: cell-based; conditions: hela, 72 h
Outline: (§3)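 Uninfected HeLa cells were run in parallel with the antiviral assay and exposed to serial compound dilutions. CC50 is the 50% cytotoxic concentration from colorimetric formazan-based MTS cell viability.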

[20] = as §2; assay type: cell-based; conditions: HeLa cells; outline: as §3
[21] = system: Influenza B virus; assay: Antiviral activity against influenza B virus infected in MDCK cells assessed as inhibition of virus-induced cytopathic effect after 3 days by MTS assay; assay type: functional, organism-based; outline: as §1
[22] = system: Human alphaherpesvirus 1; assay: Antiviral activity against Herpes simplex virus 1 KOS infected in human HEL cells assessed as inhibition of virus-induced cytopathic effect after 3 days by MTS assay; assay type: functional, organism-based; outline: as §1
[23] = system: Influenza A virus; assay: Antiviral activity against influenza A virus H1N1 infected in MDCK cells assessed as inhibition of virus-induced cytopathic effect after 3 days by MTS assay; assay type: functional, organism-based; outline: as §1
[24] = system: Respiratory syncytial virus; assay: Antiviral activity against RSV infected in human HeLa cells assessed as inhibition of virus-induced cytopathic effect after 3 days by MTS assay; assay type: functional, organism-based; conditions: 72 h; outline: as §1
[25] = system: Sindbis virus; assay: Antiviral activity against Simbidis virus infected in african green monkey Vero cells assessed as inhibition of virus-induced cytopathic effect after 3 days by MTS assay; assay type: functional, organism-based; outline: as §1

COc1cc(OC)cc(C(=O)N/N=C/c2ccccc2)c1
inhibition [1]: inactive
inhibition [2]: inactive
MBC [3]: 0.044 uM/ml
EC50 [4]: > 20 µg/mL
inhibition [5]: inactive
MBC [6]: 0.177 uM/ml
inhibition [7]: inactive
-logMIC [8]: 1.66
MFC [8]: 0.022 uM/ml
inhibition [9]: inactive
inhibition [10]: inactive
inhibition [11]: inactive
MFC [12]: 0.011 uM/ml
inhibition [13]: inactive
inhibition [14]: inactive
inhibition [15]: inactive
inhibition [16]: inactive
MBC [17]: 0.088 uM/ml
EC50 [18]: 6.5 µg/mL (≈ 22.9 µM)
CC50 [19]: 61.2 µg/mL (≈ 215 µM)
MCC at 72 h [20]: 100 µg/mL
inhibition [21]: inactive
inhibition [22]: inactive
inhibition [23]: inactive
EC50 [24]: > 20 µg/mL
inhibition [25]: inactive
